Test results as given in ChEMBL document CHEMBL1141158, “New 5-hydroxytryptamine(1A) receptor ligands containing a norbornene nucleus: synthesis and in vitro pharmacological evaluation” (J Med Chem, 2005).

How the values were obtained:
D(1A) dopamine receptor = D(1A) dopamine receptor (Rattus norvegicus, UniProt P18901); assay: Inhibition of [3H]SCH-23,390 binding to Dopamine D1 receptor from rat striatum
Procedure, shortened: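 Rat striatal membranes washed twice by 50 000g spins, resuspended in Tris-HCl pH 7.1 with NaCl, KCl, CaCl2, MgCl2, ascorbic acid, 10 μM pargyline; 3 mg fresh tissue per tube. [3H]SCH-23390 at 0.4 nM final, 15 min at 37 °C, GF/B filtration, scintillation counting. Nonspecific with 0.1 μM piflutixol. Six concentrations in triplicate; IC50 converted to Ki by Cheng–Prusoff.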

[1] = molecular target: T1, Adrenergic receptor alpha-1 (Rattus norvegicus, UniProt P15823+P23944+P43140); assay: Inhibition of [3H]prazosin bindign to Adrenergic alpha 1 receptor from rat brain cortex
T1 sequence (P15823 whole entry): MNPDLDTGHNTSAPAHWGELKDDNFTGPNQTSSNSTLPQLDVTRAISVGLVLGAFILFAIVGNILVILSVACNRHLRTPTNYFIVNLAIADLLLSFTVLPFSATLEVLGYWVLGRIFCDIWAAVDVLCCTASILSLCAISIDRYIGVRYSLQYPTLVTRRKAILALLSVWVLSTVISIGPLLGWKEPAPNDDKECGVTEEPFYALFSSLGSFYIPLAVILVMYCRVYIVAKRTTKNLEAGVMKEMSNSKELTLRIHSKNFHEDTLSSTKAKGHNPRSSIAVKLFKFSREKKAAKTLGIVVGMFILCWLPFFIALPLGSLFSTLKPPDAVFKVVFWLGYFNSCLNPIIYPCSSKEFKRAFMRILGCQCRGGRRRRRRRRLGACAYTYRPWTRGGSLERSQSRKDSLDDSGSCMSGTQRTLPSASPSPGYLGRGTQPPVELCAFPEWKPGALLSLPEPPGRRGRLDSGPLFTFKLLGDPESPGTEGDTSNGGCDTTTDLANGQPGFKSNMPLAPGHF
T1 sequence (P23944 whole entry): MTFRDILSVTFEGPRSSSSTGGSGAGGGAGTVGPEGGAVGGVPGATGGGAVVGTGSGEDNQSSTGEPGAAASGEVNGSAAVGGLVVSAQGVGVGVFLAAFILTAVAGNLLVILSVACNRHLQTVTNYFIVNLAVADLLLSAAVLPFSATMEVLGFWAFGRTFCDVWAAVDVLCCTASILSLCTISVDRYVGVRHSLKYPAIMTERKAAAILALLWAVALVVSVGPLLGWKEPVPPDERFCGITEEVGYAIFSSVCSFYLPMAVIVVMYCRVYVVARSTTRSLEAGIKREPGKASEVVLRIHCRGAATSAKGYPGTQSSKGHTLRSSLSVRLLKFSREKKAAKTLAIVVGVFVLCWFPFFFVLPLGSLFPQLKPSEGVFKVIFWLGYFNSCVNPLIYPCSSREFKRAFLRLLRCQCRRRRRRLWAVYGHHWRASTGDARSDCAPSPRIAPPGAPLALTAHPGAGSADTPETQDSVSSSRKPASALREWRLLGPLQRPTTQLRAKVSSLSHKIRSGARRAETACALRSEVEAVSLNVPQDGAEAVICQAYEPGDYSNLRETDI
T1 sequence (P43140 whole entry): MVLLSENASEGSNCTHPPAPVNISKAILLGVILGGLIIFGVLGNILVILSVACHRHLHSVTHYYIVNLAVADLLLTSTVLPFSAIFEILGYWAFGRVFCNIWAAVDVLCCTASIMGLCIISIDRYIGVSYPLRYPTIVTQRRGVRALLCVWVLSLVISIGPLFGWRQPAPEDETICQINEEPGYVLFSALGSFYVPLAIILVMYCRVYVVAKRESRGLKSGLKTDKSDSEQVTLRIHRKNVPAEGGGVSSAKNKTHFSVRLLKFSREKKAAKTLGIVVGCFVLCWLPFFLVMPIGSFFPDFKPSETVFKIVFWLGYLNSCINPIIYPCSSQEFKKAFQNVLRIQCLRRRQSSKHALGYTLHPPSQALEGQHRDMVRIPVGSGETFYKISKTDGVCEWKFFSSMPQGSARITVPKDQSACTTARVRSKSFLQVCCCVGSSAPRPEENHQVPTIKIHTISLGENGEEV
Procedure, shortened: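 Cortical membranes in 50 mM Tris-HCl pH 7.4, 10 mg fresh tissue per tube, with [3H]prazosin 0.4 nM final; 30 min at 25 °C, then vacuum filtration on GF/B and scintillation counting. 10 μM phentolamine defined nonspecific binding. Six test concentrations in triplicate; IC50 from competition curves, Ki by Cheng–Prusoff using Scatchard KD.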

[2] = molecular target: T2, 5-hydroxytryptamine receptor 2C (Rattus norvegicus, UniProt P08909); assay: Inhibition of 1 nM [3H]mesulergine binding to Serotonin 5-HT2C receptor from rat brain cortex
T2 sequence (P08909 whole entry): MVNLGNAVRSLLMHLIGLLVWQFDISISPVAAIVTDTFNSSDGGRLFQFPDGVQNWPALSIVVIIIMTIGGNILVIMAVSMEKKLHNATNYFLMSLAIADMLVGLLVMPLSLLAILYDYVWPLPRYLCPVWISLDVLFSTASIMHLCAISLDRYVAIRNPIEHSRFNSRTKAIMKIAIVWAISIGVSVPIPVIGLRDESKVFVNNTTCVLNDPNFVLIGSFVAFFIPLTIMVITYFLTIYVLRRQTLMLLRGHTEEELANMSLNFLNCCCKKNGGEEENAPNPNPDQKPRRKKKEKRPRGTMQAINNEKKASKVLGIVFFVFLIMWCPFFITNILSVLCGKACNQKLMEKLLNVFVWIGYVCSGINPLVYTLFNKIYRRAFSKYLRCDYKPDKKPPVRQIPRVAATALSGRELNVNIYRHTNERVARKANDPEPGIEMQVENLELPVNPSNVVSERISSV

[3] = molecular target: 5-hydroxytryptamine receptor 2A (Rattus norvegicus, UniProt P14842); assay: Inhibition of 0.4 nM [3H]ketanserin binding to Serotonin 5-HT2A receptor from rat brain cortex
Sequence of 5-hydroxytryptamine receptor 2A (P14842 whole entry): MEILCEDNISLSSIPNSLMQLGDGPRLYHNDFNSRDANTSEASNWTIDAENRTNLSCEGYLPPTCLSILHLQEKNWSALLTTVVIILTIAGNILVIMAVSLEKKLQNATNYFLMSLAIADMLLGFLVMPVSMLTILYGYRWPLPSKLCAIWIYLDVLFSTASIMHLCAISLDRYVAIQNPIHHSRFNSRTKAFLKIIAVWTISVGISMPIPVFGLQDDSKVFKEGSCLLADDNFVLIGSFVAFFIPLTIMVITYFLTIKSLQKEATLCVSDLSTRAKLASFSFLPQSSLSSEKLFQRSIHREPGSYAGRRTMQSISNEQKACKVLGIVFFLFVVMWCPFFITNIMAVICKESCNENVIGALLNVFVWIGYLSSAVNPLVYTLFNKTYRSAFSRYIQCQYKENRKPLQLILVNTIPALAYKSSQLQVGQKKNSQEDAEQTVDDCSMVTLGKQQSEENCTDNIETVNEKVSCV

[4] = molecular target: T3, Adrenergic receptor alpha-2 (Rattus norvegicus, UniProt P22086+P19328+P22909); assay: Inhibition of [3H]yohimbine binding to Adrenergic receptor alpha 2 receptor from rat brain cortex
T3 sequence (P22086 whole entry): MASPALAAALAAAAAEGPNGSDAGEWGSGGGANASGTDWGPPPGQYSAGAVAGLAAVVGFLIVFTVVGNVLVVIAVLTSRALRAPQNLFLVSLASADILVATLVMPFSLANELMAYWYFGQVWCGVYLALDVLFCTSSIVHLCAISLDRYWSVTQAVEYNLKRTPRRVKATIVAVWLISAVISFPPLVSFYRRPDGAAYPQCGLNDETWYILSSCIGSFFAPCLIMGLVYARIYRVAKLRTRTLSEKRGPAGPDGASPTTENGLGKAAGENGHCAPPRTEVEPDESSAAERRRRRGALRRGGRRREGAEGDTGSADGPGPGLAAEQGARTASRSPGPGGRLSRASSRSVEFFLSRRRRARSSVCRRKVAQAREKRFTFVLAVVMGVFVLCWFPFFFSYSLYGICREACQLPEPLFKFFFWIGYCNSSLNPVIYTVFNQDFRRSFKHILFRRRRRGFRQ
T3 sequence (P19328 whole entry): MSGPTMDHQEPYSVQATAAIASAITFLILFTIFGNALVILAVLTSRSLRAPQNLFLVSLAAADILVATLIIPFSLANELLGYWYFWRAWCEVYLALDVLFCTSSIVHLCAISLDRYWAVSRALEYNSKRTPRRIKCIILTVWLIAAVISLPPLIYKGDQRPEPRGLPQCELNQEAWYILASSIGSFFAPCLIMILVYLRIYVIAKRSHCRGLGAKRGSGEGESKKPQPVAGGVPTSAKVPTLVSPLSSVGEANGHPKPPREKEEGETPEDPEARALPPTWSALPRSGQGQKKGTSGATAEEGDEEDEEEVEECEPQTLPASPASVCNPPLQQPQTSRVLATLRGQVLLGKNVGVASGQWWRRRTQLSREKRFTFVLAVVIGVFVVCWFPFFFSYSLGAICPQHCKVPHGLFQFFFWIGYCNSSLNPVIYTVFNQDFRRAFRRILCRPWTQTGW
T3 sequence (P22909 whole entry): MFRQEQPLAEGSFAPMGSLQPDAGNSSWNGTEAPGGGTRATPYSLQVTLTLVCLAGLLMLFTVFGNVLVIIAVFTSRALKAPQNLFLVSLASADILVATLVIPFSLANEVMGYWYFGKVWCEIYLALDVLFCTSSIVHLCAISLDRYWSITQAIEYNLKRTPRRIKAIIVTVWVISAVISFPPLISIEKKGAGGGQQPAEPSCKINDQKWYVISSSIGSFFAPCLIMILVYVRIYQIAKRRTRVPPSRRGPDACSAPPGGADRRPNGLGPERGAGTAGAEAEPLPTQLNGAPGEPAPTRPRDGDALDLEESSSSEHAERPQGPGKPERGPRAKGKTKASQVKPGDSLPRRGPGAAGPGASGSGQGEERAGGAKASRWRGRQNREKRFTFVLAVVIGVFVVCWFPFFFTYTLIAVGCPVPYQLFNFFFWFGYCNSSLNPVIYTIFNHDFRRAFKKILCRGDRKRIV
Procedure, shortened: (§1)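 Brain cortex homogenized in 5 mM Tris-HCl/5 mM EDTA, washed three times at 50 000g, resuspended in 50 mM Tris-HCl/0.5 mM EDTA pH 7.5; 10 mg fresh tissue per tube. [3H]yohimbine 1 nM final, 30 min at 25 °C, GF/B filtration, scintillation counting. Six concentrations in triplicate; IC50 converted to Ki (Cheng–Prusoff).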

D(2) dopamine receptor = D(2) dopamine receptor (Rattus norvegicus, UniProt P61169); assay: Inhibition of [3H]spiperone binding to Dopamine D2 receptor from rat striatum
Sequence of D(2) dopamine receptor (P61169 whole entry): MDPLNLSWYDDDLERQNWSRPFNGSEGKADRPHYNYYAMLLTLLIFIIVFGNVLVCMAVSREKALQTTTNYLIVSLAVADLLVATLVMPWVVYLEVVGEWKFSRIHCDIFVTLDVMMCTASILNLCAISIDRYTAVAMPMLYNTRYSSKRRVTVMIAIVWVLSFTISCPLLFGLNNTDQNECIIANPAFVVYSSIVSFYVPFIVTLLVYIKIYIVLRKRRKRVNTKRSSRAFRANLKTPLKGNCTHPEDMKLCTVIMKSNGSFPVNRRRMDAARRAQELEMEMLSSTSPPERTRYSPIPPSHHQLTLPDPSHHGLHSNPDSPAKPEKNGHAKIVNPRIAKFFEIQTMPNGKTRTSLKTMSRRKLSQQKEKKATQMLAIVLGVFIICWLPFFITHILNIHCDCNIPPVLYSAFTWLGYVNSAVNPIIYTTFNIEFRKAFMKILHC
Procedure, shortened: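 Rat striatal membranes washed twice at 50 000g, resuspended in Tris-HCl pH 7.1 with NaCl, KCl, CaCl2, MgCl2, ascorbic acid, 10 μM pargyline; 3 mg fresh tissue per tube. [3H]spiperone 0.4 nM final, 15 min at 37 °C, GF/B filtration, scintillation counting. Nonspecific defined with 1 μM (+)-butaclamol. Six concentrations, triplicate; Ki via Cheng–Prusoff.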

[5] = molecular target: T4, 5-hydroxytryptamine receptor 1A (Rattus norvegicus, UniProt P19327); assay: Inhibition of [3H]8-OH-DPAT binding to Serotonin 5-HT1A receptor from rat brain cortex
T4 sequence (P19327 whole entry): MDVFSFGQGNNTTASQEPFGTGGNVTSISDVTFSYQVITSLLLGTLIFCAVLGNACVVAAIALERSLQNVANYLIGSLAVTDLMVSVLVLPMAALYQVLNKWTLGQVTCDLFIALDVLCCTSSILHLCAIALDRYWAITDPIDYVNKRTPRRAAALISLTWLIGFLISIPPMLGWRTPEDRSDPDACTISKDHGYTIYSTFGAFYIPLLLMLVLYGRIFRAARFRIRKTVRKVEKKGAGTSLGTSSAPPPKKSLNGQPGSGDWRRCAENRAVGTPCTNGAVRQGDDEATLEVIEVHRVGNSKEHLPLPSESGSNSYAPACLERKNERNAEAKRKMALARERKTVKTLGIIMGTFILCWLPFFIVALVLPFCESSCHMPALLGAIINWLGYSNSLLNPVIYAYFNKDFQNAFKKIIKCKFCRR

[6] = molecular target: T3, Adrenergic receptor alpha-2; assay: Inhibition of [3H]yohimbine binding to Adrenergic alpha 2 receptor from rat brain cortex; procedure, shortened: as §1

Sequence of D(1A) dopamine receptor (P18901 whole entry): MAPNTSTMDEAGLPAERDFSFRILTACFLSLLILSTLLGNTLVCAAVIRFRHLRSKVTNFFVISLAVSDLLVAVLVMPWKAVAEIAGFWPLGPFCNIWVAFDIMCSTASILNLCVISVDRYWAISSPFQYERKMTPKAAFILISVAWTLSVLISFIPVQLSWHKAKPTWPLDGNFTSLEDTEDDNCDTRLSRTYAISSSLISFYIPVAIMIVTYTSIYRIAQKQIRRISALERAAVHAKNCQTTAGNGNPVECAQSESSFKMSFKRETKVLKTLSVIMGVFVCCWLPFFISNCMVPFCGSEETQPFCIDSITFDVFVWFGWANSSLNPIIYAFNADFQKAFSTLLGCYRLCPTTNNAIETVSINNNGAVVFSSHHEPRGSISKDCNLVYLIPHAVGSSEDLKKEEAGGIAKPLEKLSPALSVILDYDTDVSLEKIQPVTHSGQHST

SMILES | Ki (D(1A) dopamine receptor; read-out: Ki) | Ki [1] | Ki [2] | Ki [3] | Ki [4] | Ki (D(2) dopamine receptor; read-out: Ki) | Ki [5] | Ki (D(2) dopamine receptor) | Ki (D(1A) dopamine receptor) | Ki [6]
COc1ccccc1N1CCN(CCCON2C(=O)C3C4C=CC(C4)C3C2=O)CC1 (stereo not drawn) | > 10 µM | 0.0753 µM | > 10 µM | > 10 µM | 3.65 µM | > 10 µM | 0.021 nM | – | – | –
O=C1C2C3C=CC(C3)C2C(=O)N1OCCCN1CCN(c2cccc(Cl)c2)CC1 (stereo not drawn) | > 10 µM | 0.141 µM | 0.733 µM | 0.547 µM | 1.71 µM | – | 3.36 nM | Not Active | – | –
O=C1C2C3C=CC(C3)C2C(=O)N1OCCN1CCN(c2ncccn2)CC1 (stereo not drawn) | – | – | – | > 10 µM | – | – | 384 nM | – | – | –
O=C1C2C3C=CC(C3)C2C(=O)N1OCCCN1CCN(c2cccc(C(F)(F)F)c2)CC1 (stereo not drawn) | 4.51 µM | 0.358 µM | > 10 µM | 2.68 µM | 4.68 µM | 0.67 µM | 5.13 nM | – | – | –
O=C1C2C3C=CC(C3)C2C(=O)N1OCCCN1CCN(c2ccccn2)CC1 (stereo not drawn) | – | – | > 10 µM | > 10 µM | – | – | 30.3 nM | – | – | –
COc1ccccc1N1CCN(CCON2C(=O)C3C4C=CC(C4)C3C2=O)CC1 (stereo not drawn) | – | – | > 10 µM | > 10 µM | – | – | 45 nM | – | – | –
O=C1C2C3C=CC(C3)C2C(=O)N1OCCCN1CCN(c2ncccn2)CC1 (stereo not drawn) | – | – | > 10 µM | 0.118 µM | – | – | 49.5 nM | – | – | –
O=C1C2C3C=CC(C3)C2C(=O)N1OCCCN1CCN(c2ccccc2Cl)CC1 (stereo not drawn) | – | 0.128 µM | 0.423 µM | 3.9 µM | 3.14 µM | – | 4.13 nM | Not Active | Not Active | –
O=C1C2C3C=CC(C3)C2C(=O)N1OCCN1CCN(c2cccc(Cl)c2)CC1 (stereo not drawn) | – | – | > 10 µM | 2.7 µM | – | – | 27.1 nM | – | – | –
O=C1C2C3C=CC(C3)C2C(=O)N1OCCN1CCN(c2cccc(C(F)(F)F)c2)CC1 (stereo not drawn) | > 10 µM | > 10 µM | > 10 µM | 4.01 µM | > 10 µM | > 10 µM | 2.14 nM | – | – | –
O=C1C2C3C=CC(C3)C2C(=O)N1OCCN1CCN(c2ccccn2)CC1 (stereo not drawn) | – | – | > 10 µM | 3.51 µM | – | – | 382 nM | – | – | –
O=C1C2C3C=CC(C3)C2C(=O)N1OCCN1CCN(c2ccccc2Cl)CC1 (stereo not drawn) | > 10 µM | 0.747 µM | > 10 µM | > 10 µM | – | > 10 µM | – | – | – | 0.691 µM
